Results on eleven compounds are retold here after ChEMBL document CHEMBL1255451, “Genetic basis of multidrug resistance in Acinetobacter clinical isolates in Taiwan” (2010).

≈ marks a conversion by molar mass, not a printed value. Calls of active or inactive are those of the source. The rule behind the calls is not given here.

Holding throughout (type): functional
For assay [1], the system named is Acinetobacter baumannii. Nature of the assay: Antimicrobial activity against Acinetobacter baumannii ATCC 15151 harboring ISAba1-blaOXA-23 gene by Etest.
The test system of assay [2] is Acinetobacter baumannii. Nature of the assay: Antimicrobial activity against Acinetobacter baumannii ATCC 15151 harboring ISAba1-blaOXA-66 gene by Etest.
Assay [3] relates to Acinetobacter baumannii. Nature of the assay: Antimicrobial activity against Acinetobacter baumannii 6AB11 harboring ISAba1-blaOXA-66 gene by Etest.
In assay [4] the test system is Acinetobacter baumannii. Nature of the assay: Antimicrobial activity against Acinetobacter baumannii 6AB15 harboring ISAba1-blaOXA-23 and blaOXA-66 gene by Etest.
The test system of assay [5] is Acinetobacter baumannii. The experiment in a line: Antimicrobial activity against Acinetobacter baumannii ATCC 15151 by Etest.
The test system of assay [6] is Acinetobacter baumannii. Nature of the assay: Antimicrobial activity against Acinetobacter baumannii ATCC 15151 harboring plasmid AT801 by Etest.
The test system of another assay is Acinetobacter sp. Nature of the assay: Antimicrobial activity against Acinetobacter sp. harboring aacA4 gene assessed as percent resistant isolates. In a few lines:
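Isolates: 75 nonduplicated Acinetobacter clinical isolates collected at one Taipei hospital in 2006 and identified with API 20NE. Susceptibility was tested on the Vitek 2 automated system using the AST-GN09 Gram-negative card.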

Turning to `C[C@H]1COc2c(N3CCN(C)CC3)c(F)cc3c(=O)c(C(=O)O)cn1c23`, the result with Acinetobacter baumannii [1] and in the assay on Acinetobacter baumannii [2] was Active.
In the case of `NCC[C@H](O)C(=O)N[C@@H]1C[C@H](N)[C@@H](O[C@H]2O[C@H](CN)[C@@H](O)[C@H](O)[C@H]2O)[C@H](O)[C@H]1O[C@H]1O[C@H](CO)[C@@H](O)[C@H](N)[C@H]1O`, the result in the assay with Acinetobacter baumannii [1] and in the assay with Acinetobacter baumannii [2] was Active.
For the compound `O=C(O)c1cn(C2CC2)c2cc(N3CCNCC3)c(F)cc2c1=O`, the result in the assay with Acinetobacter baumannii [1] and in the assay with Acinetobacter baumannii [2] was Active.
In general, MIC refers to the lowest concentration found to suppress growth. In the case of `CC1(C)S[C@@H]2[C@H](NC(=O)[C@H](N)c3ccccc3)C(=O)N2[C@H]1C(=O)O` [AMPICILLIN], the MIC against Acinetobacter baumannii [3] was not below 32 µg/mL; against Acinetobacter baumannii [4] it was not below 32 µg/mL; in the assay on Acinetobacter baumannii [5], 16 µg/mL (≈ 45.8 µM); in the assay on Acinetobacter baumannii [6] it was 32 µg/mL (≈ 91.6 µM); in the assay on Acinetobacter baumannii [1] it was not below 32 µg/mL; against Acinetobacter baumannii [2], not below 32 µg/mL.
Consider `CO/N=C(\C(=O)N[C@@H]1C(=O)N2C(C(=O)[O-])=C(C[N+]3(C)CCCC3)CS[C@H]12)c1csc(N)n1` [CEFEPIME], for which the MIC in the assay on Acinetobacter baumannii [3] was not below 64 µg/mL; against Acinetobacter baumannii [4], not below 64 µg/mL; in the assay with Acinetobacter baumannii [5], 4 µg/mL (≈ 8.32 µM); in the assay with Acinetobacter baumannii [6] it was 4 µg/mL (≈ 8.32 µM); against Acinetobacter baumannii [1], not below 64 µg/mL; in the assay with Acinetobacter baumannii [2], 4 µg/mL (≈ 8.32 µM).
Consider `CC(C)(O/N=C(\C(=O)N[C@@H]1C(=O)N2C(C(=O)[O-])=C(C[n+]3ccccc3)CS[C@H]12)c1csc(N)n1)C(=O)O` [CEFTAZIDIME], for which the MIC was not below 64 µg/mL against Acinetobacter baumannii [3]; not below 64 µg/mL in the assay on Acinetobacter baumannii [4]; 4 µg/mL (≈ 7.32 µM) in the assay on Acinetobacter baumannii [5]; 4 µg/mL (≈ 7.32 µM) in the assay with Acinetobacter baumannii [6]; 8 µg/mL (≈ 14.6 µM) against Acinetobacter baumannii [1]; 4 µg/mL (≈ 7.32 µM) in the assay on Acinetobacter baumannii [2].
`C[C@@H](O)[C@H]1C(=O)N2C(C(=O)O)=C(SCCNC=N)C[C@H]12` [IMIPENEM ANHYDROUS]: the minimum inhibitory concentration (MIC) against Acinetobacter baumannii [3] was not below 32 µg/mL; against Acinetobacter baumannii [4], not below 32 µg/mL; against Acinetobacter baumannii [5], 0.25 µg/mL (≈ 0.835 µM); with Acinetobacter baumannii [6] it was 0.25 µg/mL (≈ 0.835 µM); against Acinetobacter baumannii [1], not below 16 µg/mL; against Acinetobacter baumannii [2], not below 32 µg/mL.
Regarding `C[C@@H](O)[C@H]1C(=O)N2C(C(=O)O)=C(S[C@@H]3CN[C@H](C(=O)N(C)C)C3)[C@H](C)[C@H]12` [MEROPENEM], the MIC with Acinetobacter baumannii [3] was 16 µg/mL (≈ 41.7 µM); in the assay with Acinetobacter baumannii [4], not below 16 µg/mL; in the assay with Acinetobacter baumannii [5] it was 0.25 µg/mL (≈ 0.652 µM); in the assay on Acinetobacter baumannii [6], 0.25 µg/mL (≈ 0.652 µM); in the assay on Acinetobacter baumannii [1] it was not below 16 µg/mL; against Acinetobacter baumannii [2], not below 16 µg/mL.
Regarding `CCN1CCN(C(=O)N[C@@H](C(=O)N[C@@H]2C(=O)N3[C@@H]2SC(C)(C)[C@@H]3C(=O)O)c2ccccc2)C(=O)C1=O` [PIPERACILLIN], the MIC in the assay with Acinetobacter baumannii [3] is not below 128 µg/mL; in the assay on Acinetobacter baumannii [4], not below 128 µg/mL; against Acinetobacter baumannii [5], 16 µg/mL (≈ 30.9 µM); with Acinetobacter baumannii [6] it was not below 128 µg/mL; in the assay with Acinetobacter baumannii [1], not below 128 µg/mL; in the assay with Acinetobacter baumannii [2], not below 128 µg/mL.
On to `NC[C@H]1O[C@H](O[C@H]2[C@H](O)[C@@H](O[C@H]3O[C@H](CO)[C@@H](O)[C@H](N)[C@H]3O)[C@H](N)C[C@@H]2N)[C@H](N)C[C@@H]1O` [TOBRAMYCIN], for which the outcome with Acinetobacter baumannii [1] and in the assay on Acinetobacter baumannii [2] was Active. The Activity with Acinetobacter sp. amounted to 66%.
For GENTAMICIN, the result in the assay on Acinetobacter baumannii [1] and in the assay on Acinetobacter baumannii [2] was Active. Also, the Activity in the assay with Acinetobacter sp. was 66%.
